We go through one molecule from ChEMBL document CHEMBL3352498, “Membrane active phenylalanine conjugated lipophilic norspermidine derivatives with selective antibacterial activity” (J Med Chem, 2014).

The source made the active and inactive calls. The rule behind the calls is not given here.

In data set [1] the test system is Staphylococcus aureus. In words: Ratio of MIC for Staphylococcus aureus MTCC 737 after 4 hrs in presence of 50% human serum to MIC for Staphylococcus aureus MTCC 737 after 4 hrs. The format is functional. In a few lines:
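Compound mixed 1:1 with human serum (50% serum) and held at 37 °C; at 0, 2 and 4 h the mixture was serially 2-fold diluted in 0.9% saline. Activity against S. aureus then tested in triplicate by the standard broth microdilution MIC protocol.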

Data set [2] has as its system Enterococcus faecium. The experiment in a line: Antimicrobial activity against Enterococcus faecium ATCC 19634 after 24 hrs by broth microdilution method. As to conditions: ATCC 19634, 24 h. The class given is functional. Background: In broth dilution the organism is exposed to a series of concentrations in liquid medium.
Data set [3] deals with Staphylococcus aureus. The experiment in a line: Antimicrobial activity against Staphylococcus aureus MTCC 737 at sub-MIC measured after 20 passages by broth microdilution method. The class given is functional, organism-based.
In data set [4] the test system is Staphylococcus aureus. The experiment in a line: Antimicrobial activity against Staphylococcus aureus MTCC 737 assessed as membrane permeabilization at 12 times MIC by propidium iodide staining method. The format is functional, organism-based.
Data set [5] is described as follows: Hemolytic activity in human erythrocytes after 1 hr by spectrophotometry. The format is ADME, cell-based, Erythrocyte. Put shortly:
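Fresh heparinised human erythrocytes suspended to 5 vol % in PBS pH 7.4, mixed with serially diluted compound, 1 h at 37 °C; no-compound and 1 vol % Triton X-100 controls. Supernatant A540 after centrifugation gave % hemolysis; triplicates averaged, sigmoidal fit gave HC50.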

The subject of data set [6] is Staphylococcus aureus. The experiment in a line: Antimicrobial activity against Staphylococcus aureus MTCC 737 after 2 hrs by broth microdilution method in presence of 50% human plasma. The format is functional, organism-based. In a few lines:
(§1)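 Compound mixed 1:1 with fresh human plasma (50% plasma) and held at 37 °C; at 0, 2, 4, 6, 12 and 24 h aliquots were diluted 2-fold in 0.9% saline.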

Data set [7] concerns Staphylococcus aureus. The experiment in a line: Antimicrobial activity against Staphylococcus aureus MTCC 737 assessed as increase in MIC measured after 20 passages by broth microdilution method relative to control. The class given is functional.
For data set [8], the system named is Enterococcus faecium. The experiment in a line: Antimicrobial activity against vancomycin-resistant Enterococcus faecium ATCC 51559 after 24 hrs by broth microdilution method. The class given is functional. The conditions noted are these: ATCC 51559, 24 h. In a few lines: (§2)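 Broth microdilution per CLSI, 24 h at 37 °C. Inoculum is a 6 h 37 °C culture diluted to ~10^5 CFU/mL (yeast–dextrose broth for MRSA and K. pneumoniae). 50 μL of 2-fold dilutions in water plus 150 μL bacteria. Read by OD600, triplicates, run at least twice. MIC is taken from a sigmoidal fit as the point where OD equals the bacteria-free control.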

Data set [9] relates to Staphylococcus aureus. In words: Antimicrobial activity against Staphylococcus aureus MTCC 737 after 24 hrs by broth microdilution method. The format is functional. As to conditions: MTCC 737, 24 h. Put shortly: (§3)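 Broth microdilution per CLSI: 6 h cultures (37 °C) diluted to ~10^5 CFU/mL; 2-fold serial dilutions in sterile water added to bacteria; 24 h at 37 °C; OD600 read. Triplicates, experiment done at least twice; mean OD vs concentration fitted sigmoidally, MIC taken where OD matched the no-bacteria control. E. coli grown in LB broth, S. aureus in yeast–dextrose broth.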

Data set [10] relates to Escherichia coli. The experiment in a line: Antimicrobial activity against Escherichia coli MTCC 443 assessed as membrane permeabilization at 12 times MIC by propidium iodide staining method. The format is functional, organism-based.
Data set [11] in a line: Cytotoxicity against mouse RAW264.7 cells at 16 ug/ml after 1 hr by MTT assay. The format is cell-based. As to conditions: raw264.7, 1 h. In a few lines:
(§4)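 RAW 264.7 cells grown in DMEM with 10% FBS to ~70–80% confluency, exposed to serially diluted compound 1 h at 37 °C, 5% CO2; untreated and Triton X-100 controls. MTT (5 mg/mL) 4 h, formazan dissolved in DMSO, OD 570 nm; viability normalised to controls, triplicates, sigmoidal fit for 50% viability.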
(Formazan colour is commonly taken as a measure of viable cells.)

Data set [12] concerns Staphylococcus aureus. The experiment in a line: Antimicrobial activity against Staphylococcus aureus MTCC 737 after 4 hrs by broth microdilution method in presence of 50% human plasma. The class given is functional, organism-based. Put shortly: as §1
Data set [13] deals with Staphylococcus aureus. In words: Bactericidal activity against Staphylococcus aureus MTCC 737 assessed as log reduction in CFU/ml at 6 times MIC at 15 mins by time-kill assay relative to control. The format is functional.
Data set [14] in a line: Cytotoxicity against mouse RAW264.7 cells after 1 hr by MTT assay. The format is cell-based. As to conditions: raw264.7, 1 h. In a few lines: as §4
Data set [15] has as its system Escherichia coli. The experiment in a line: Antimicrobial activity against Escherichia coli MTCC 443 assessed as increase in MIC measured after 30 passages by broth microdilution method relative to control. The format is functional.
Data set [16] is described as follows: Critical micelle concentration of the compound. The format is ADME. In a few lines:
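Static light scattering at 90° (excitation and emission 400 nm) on compound dissolved at 500 μg/mL in yeast–dextrose broth at room temperature, measured over successive dilutions; cmc taken from the inflection point where intensity rises steeply then falls after a local maximum.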

Data set [17] has as its system Escherichia coli. In words: Antimicrobial activity against Escherichia coli MTCC 443 at sub-MIC measured after 30 passages by broth microdilution method. The class given is functional, organism-based.
Data set [18] relates to Staphylococcus aureus. In words: Antimicrobial activity against methicillin-resistant Staphylococcus aureus ATCC 33591 after 24 hrs by broth microdilution method. The format is functional. As to conditions: ATCC 33591, 24 h. In a few lines:
as §2

The subject of data set [19] is Escherichia coli. The experiment in a line: Antimicrobial activity against Escherichia coli MTCC 443 assessed as leakage of K+ at 12 times MIC using PBFI-AM by fluorescence spectroscopy. The class given is functional, organism-based.
Data set [20] deals with Staphylococcus aureus. The experiment in a line: Antimicrobial activity against Staphylococcus aureus MTCC 737 assessed as leakage of K+ at 12 times MIC using PBFI-AM by fluorescence spectroscopy. The class given is functional, organism-based.
Another data set concerns Klebsiella pneumoniae. In words: Antimicrobial activity against beta-lactam-resistant Klebsiella pneumoniae ATCC 700603 after 24 hrs by broth microdilution method. The format is functional. As to conditions: ATCC 700603, 24 h. Put shortly: as §2
Data set [21] has as its system Staphylococcus aureus. The experiment in a line: Bactericidal activity against Staphylococcus aureus MTCC 737 assessed as log reduction in CFU/ml at 6 times MIC by time-kill assay relative to control. The class given is functional.
Data set [22] deals with Staphylococcus aureus. The experiment in a line: Antimicrobial activity against Staphylococcus aureus MTCC 737 assessed as membrane depolarization at 12 times MIC using DiSC3 by fluorescence spectroscopy. The format is functional, organism-based. In a few lines: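 Mid-log S. aureus washed and resuspended in 5 mM HEPES, 5 mM glucose, 100 mM KCl (1:1:1); 2 μM DiSC3(5) added, 20 min preincubation.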

Data set [23] has as its system Escherichia coli. The experiment in a line: Antimicrobial activity against Escherichia coli MTCC 443 after 24 hrs by broth microdilution method. The conditions noted are these: MTCC 443, 24 h. The format is functional. Put shortly: as §3

As to `CCCCCCCCCCCC(=O)N(CCCNC(=O)[C@H](N)Cc1ccccc1)CCCNC(=O)[C@H](N)Cc1ccccc1.O=C(O)C(F)(F)F.O=C(O)C(F)(F)F`, the “fold change (FC)” value with Staphylococcus aureus [1] was 2; in the data set with Staphylococcus aureus [7], 800; in the data set with Escherichia coli [15], 250. In addition, the minimum inhibitory concentration (MIC) turned out to be 2.8 µg/mL in the data set with Enterococcus faecium [2]; 2.4 µg/mL in the data set on Enterococcus faecium [8]; 3.5 µg/mL in the data set with Staphylococcus aureus [9]; 4.2 µg/mL against Staphylococcus aureus [18]; 6.5 µg/mL against Klebsiella pneumoniae; 10 µg/mL in the data set on Escherichia coli [23]. Moreover, the result with Staphylococcus aureus [3], in the data set on Staphylococcus aureus [4], in the data set with Staphylococcus aureus [6], in the data set with Escherichia coli [10], in the data set on Staphylococcus aureus [12] and in the data set on Escherichia coli [17] was Active. Also, the result with Escherichia coli [19], in the data set on Staphylococcus aureus [20] and in the data set on Staphylococcus aureus [22] was Active. The HC50 at 1 h in data set [5] came to 209 µg/mL. In addition, the Activity result in [11] and in data set [14] was “Non-toxic” each time. Besides, the FC with Staphylococcus aureus [13] and in the data set with Staphylococcus aureus [21] was 3 in each case. Also, the CMC in [16] was found to be 40 µg/mL.

What is called MIC is the lowest concentration that inhibits growth of the organism. A high value points to a less susceptible organism. The HC50 is the concentration giving 50% haemolysis. Higher therefore signals less damage to red cells.
